Shown are actives, neighbours in structure and some others; about 1.8% of the full set was active somewhere.
Gli-Sufu antag: blocks Gli-Sufu signaling in a luciferase reporter; Sufu-KO-LIGHT fibroblasts, Gli luciferase reporter luminescence; inhibition, % at 5 µM; 340,000 compounds, 0.74% hits; AID 588413;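 active = inhibition above about 55%, limit read from the data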;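 note: 0% = DMSO-treated cells and 100% = wells with medium but no cells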
NR2E3 ag-1: NR2E3 (human) agonism | 320,000 compounds, 0.12% hits | GST-NR2E3/biotin-RetCOR TR-FRET, 1536-well | Q9Y5X4 | inhibition of corepressor binding, % at 4.78 µM;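 active = percent inhibition above the cutoff of mean plus 3 SD of all tested compounds, set per screening campaign, cut at about 20% in these data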;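 note: 0% = DMSO wells and 100% = biotin wells as full block of FRET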
Target sequence (Q9Y5X4 whole entry, looked up): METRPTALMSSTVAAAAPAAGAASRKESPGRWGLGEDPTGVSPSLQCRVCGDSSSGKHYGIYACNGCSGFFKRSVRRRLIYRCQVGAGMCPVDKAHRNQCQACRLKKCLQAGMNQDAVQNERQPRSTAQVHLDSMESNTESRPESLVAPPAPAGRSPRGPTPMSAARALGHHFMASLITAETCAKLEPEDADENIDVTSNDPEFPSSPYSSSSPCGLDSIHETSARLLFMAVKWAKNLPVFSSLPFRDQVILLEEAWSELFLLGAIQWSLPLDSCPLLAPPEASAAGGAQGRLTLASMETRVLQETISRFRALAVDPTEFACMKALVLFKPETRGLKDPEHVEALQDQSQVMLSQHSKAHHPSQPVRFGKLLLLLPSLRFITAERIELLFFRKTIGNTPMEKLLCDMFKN
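Material: NR2E3–RetCOR corepressor complex / Incubation: Compound–protein incubation for 5 h at 4 °C / Dosing: compound at 4.8 µM, single dose / Detection: time-resolved FRET / Benchmarks: high control biotin, low control 0.6% DMSO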
GalR3 antagonist: blocks the human galanin receptor 3; O60755; inhibition, % at 3 µM; HEK293 GalR3-CNG cAMP membrane potential fluorescence; galR3 body fused to GalR1 C-terminus; 360,000 compounds, 0.44% hits;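 active = inhibition above the screen-wide average plus 3 SD, cut at about 13% in these data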;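 note: forskolin and galanin both at EC90 stimulate the cells; cAMP rise reported by CNG channel membrane potential dye signal; 0% = forskolin plus galanin with DMSO and 100% = forskolin alone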
697 NFkB inh: lowers PMA/ionomycin-induced NF-kB signal in 697 B cells. 697 B-cell NF-kB luciferase reporter, 16 h. inhibition, % at 4 µM. 330,000 compounds, 0.33% hits. AID 435022; in the data active = inhibition above about 35%
Jurkat NFkB inh: inhibitors of the PMA/ionomycin-induced NF-kB reporter in Jurkat cells; PMA/ionomycin-induced NF-kB luciferase reporter, luminescence; AID 435003; inhibition, % at 4 µM; 330,000 compounds, 0.53% hits; in the data active = inhibition above about 50%
NR2E3 ag-2: human photoreceptor-specific nuclear receptor agonism. AID 602229. CHO-S Gal4-NCOR/VP16-NR2E3 two-hybrid, luciferase. 360,000 compounds, 0.35% hits. inhibition of corepressor binding, % at 3.98 µM;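 active = inhibition above the mean of all tested compounds plus 3 SD, cut at about 70% in these data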;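 note: 0% = DMSO with NR2E3 transfected cells and 100% = cells lacking NR2E3 construct; higher means lower luciferase signal from less NR2E3 corepressor binding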
NR2E3 ag confirm: NR2E3 agonism confirmed in two-hybrid assay; inhibition, % at 3.98 µM; CHO-S mammalian two-hybrid NR2E3-NCOR, luciferase luminescence; shares compounds with NR2E3 ag-2; AID 624378; 2,300 compounds, 51% hits;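 active = average inhibition above a cutoff equal to the mean inhibition of all tested compounds plus one SD, cut at about 70% in these data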;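 note: 0% = DMSO in NR2E3 cells and 100% = DMSO in cells lacking NR2E3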
VP16 counter: reduces GAL4-VP16 reporter signal in NR2E3 counterscreen; shares compounds with NR2E3 ag-2; CHO-S GAL4-VP16 luciferase reporter, luminescence; inhibition, % at 3.98 µM; 2,300 compounds, 29% hits; AID 624379;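 active = mean inhibition above a cutoff equal to the average over all tested compounds plus one standard deviation, cut at about 70% in these data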;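 note: luciferase from a UAS reporter driven by GAL4-VP16 transactivation; 0% = DMSO with VP16-transfected cells and 100% = DMSO with cells lacking VP16; higher means less reporter light so more repression of VP16 activity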
An asterisk follows results filed as active.

O=C(NNc1ccccc1)C(=O)NNS(=O)(=O)c1ccc([N+](=O)[O-])cc1 was read as Gli-Sufu antag 4, NR2E3 ag-1 -2, GalR3 antagonist 4, 697 NFkB inh 18, Jurkat NFkB inh 22, NR2E3 ag-2 58, NR2E3 ag confirm 53 and VP16 counter 26.
Screening CCc1cc2c(=O)nc3n(c2s1)Cc1ccccc1/C3=C(/O)c1ccc(F)cc1 returned NR2E3 ag-1 0, GalR3 antagonist 8, 697 NFkB inh -37, Jurkat NFkB inh 10, NR2E3 ag-2 69, NR2E3 ag confirm -19 and VP16 counter -4.
For S=C1NCCN1c1ccc(Cl)cc1 the results were GalR3 antagonist -9.
For Cc1ccc2sc(N3CCN(C(=O)C4=COCCO4)CC3)nc2c1C the results were Gli-Sufu antag 0, NR2E3 ag-1 -1, GalR3 antagonist -2, 697 NFkB inh -2, Jurkat NFkB inh 5, NR2E3 ag-2 59, NR2E3 ag confirm 60 and VP16 counter 38.
Clc1ccc(C2=NN(c3ccccc3)C(c3ccco3)C2)cc1 (stereo not drawn) was read as Gli-Sufu antag -3, NR2E3 ag-1 0, GalR3 antagonist -6, 697 NFkB inh -51, Jurkat NFkB inh -10 and NR2E3 ag-2 1.
Screening COc1ccc(C(=O)Nc2ncccc2C)cc1S(=O)(=O)N1CCCc2ccccc21 returned Gli-Sufu antag -13, NR2E3 ag-1 5, GalR3 antagonist 1, 697 NFkB inh 21, Jurkat NFkB inh -7 and NR2E3 ag-2 -12.
For Cc1ccc(OCCN2CCC2(C)C(=O)NCc2ccc(C(F)(F)F)cc2)cc1 (stereo not drawn) the results were GalR3 antagonist -9, NR2E3 ag-2 53, NR2E3 ag confirm -2 and VP16 counter -3.
`O=Cc1ccc(O)c2ncccc12` gave Gli-Sufu antag 64*, 697 NFkB inh -5, Jurkat NFkB inh 15, NR2E3 ag-2 69, NR2E3 ag confirm -6 and VP16 counter -1.
`Cn1c(=O)c2c(nc(NCc3ccco3)n2C/C=C/c2ccccc2)n(C)c1=O` gave Gli-Sufu antag -4, NR2E3 ag-1 -1, GalR3 antagonist 1, 697 NFkB inh -17, Jurkat NFkB inh 36, NR2E3 ag-2 51, NR2E3 ag confirm 88* and VP16 counter 71.
Cc1ccc(OCc2cc(C(=O)N(C)Cc3cnn(-c4ccccc4C)c3)no2)cn1 was read as Gli-Sufu antag 20, NR2E3 ag-1 1, GalR3 antagonist -4, 697 NFkB inh -30, Jurkat NFkB inh -8, NR2E3 ag-2 80*, NR2E3 ag confirm 56 and VP16 counter 49.
CCCNC(=O)c1n[nH]c(=O)c2ccccc12 was read as Gli-Sufu antag 0, NR2E3 ag-1 1, GalR3 antagonist 0, 697 NFkB inh 28, Jurkat NFkB inh -5 and NR2E3 ag-2 -18.
Screening COc1ccc(/C=C/c2cc(C(F)(F)F)[nH]c(=O)n2)cc1OC returned Gli-Sufu antag 12, NR2E3 ag-1 4, GalR3 antagonist 1, 697 NFkB inh 12, Jurkat NFkB inh 13, NR2E3 ag-2 53, NR2E3 ag confirm 64 and VP16 counter -3.
CC(C)(C)C(=O)c1c(N)[nH]c(C(=O)c2ccccc2)c1-c1ccccc1 was read as GalR3 antagonist -2.
For O=C(COc1ccc2c3c(c(=O)oc2c1)CCC3)N1CCCC1 the results were Gli-Sufu antag 0, NR2E3 ag-1 0, GalR3 antagonist -11, 697 NFkB inh 5, Jurkat NFkB inh -13 and NR2E3 ag-2 -12.
COc1cccc(NC(=O)CSc2nc3ncc(Br)cc3[nH]2)c1 was read as Gli-Sufu antag -5, NR2E3 ag-1 0, GalR3 antagonist -10, 697 NFkB inh -2, Jurkat NFkB inh 1, NR2E3 ag-2 66, NR2E3 ag confirm 80* and VP16 counter 33.

Assay outcomes (PubChem)
